Screening data deposited in PubChem by several laboratories.
DDE Tn6 FP inh = disrupts Tn6 cyclic peptide binding to fibrin D-Dimer-E complex. P02675. hit rate 0.21% among 370,000. inhibition, % at 8.3 µM. Fibrin DD(E) TRITC-Tn6 fluorescence polarization displacement;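 active means inhibition above a per-campaign cutoff: mean of compounds within control limits plus 3 SD, cut at about 15% in these data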
DDE Tn7 FP inh = DD(E)-Tn7 binding inhibition, primary FP screen | P02675 | FP displacement of FITC-Tn7 peptide from fibrin DD(E); 0% = median of compound wells per plate | AID 720508 | inhibition, % at 8.3 µM | hit rate 0.13% among 370,000;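 active means inhibition above the mean of compounds falling within the control limits plus 3 SD of them, cut at about 14% in these data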
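Test system: human clot-derived fibrin DD(E) complex / Quantity: 2 µM final DD(E) protein / Incubation: 10 min plus 3 h, room temperature / Measured by: fluorescence polarization / Benchmarks: high control of 10 µM Aha-Tn7 peptide / Replicates: singlicate testing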
ADAM17 inh = inhibitors of human ADAM17; P78536; recombinant ADAM17, EDANS/DABCYL FRET peptide cleavage; inhibition, % at 6.95 µM; hit rate 0.83% among 370,000;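 active means inhibition above the mean of compounds lying between control limits plus 3 SD, set per campaign, cut at about 8.5% in these data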
MT1-MMP act inh = blocks activation of human MT1-MMP. P50281. HT1080 RFP-PRO-GFP cells, GFP/RFP ratio fluorescence, overnight; percent of plate control window, DMSO zero. GFP/RFP ratio change, % at 20 µM. hit rate 0.061% among 360,000. AID 651647;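 active means GFP/RFP ratio change of at least 30% with cell ATP level not reduced by more than half and red fluorescence within 50% of control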
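Assay system: HT1080 RFP-PRO-GFP cells | Dosing: 20 µM single dose, 1% DMSO | Incubation: Cells overnight before dosing, compound overnight, 37 °C, 5% CO2 | Evaluation: GFP/RFP fluorescence ratio | Control set: DMSO-only wells and HT1080 RFP-L50D-GFP cell wells as references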
ADAM10 inh = ADAM10 inhibition, QFRET primary screen; recombinant ADAM10, EDANS/DABCYL FRET peptide cleavage, 3 h; AID 720582; inhibition, % at 7 µM; hit rate 0.62% among 370,000; O14672;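 active means inhibition above a per-campaign cutoff equal to the mean of compounds falling between control-based bounds plus 3 SD, cut at about 20% in these data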
ADAM10 confirm = confirmation of inhibitors of human ADAM10 | AID 743208 | hit rate 1% among 2,100 | shares compounds with ADAM10 inh | ADAM10 QFRET peptide cleavage, EDANS fluorescence | inhibition, % at 6.95 µM;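 active means inhibition above about 20% chosen separately for each screening run, limit read from the data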
ADAM17 ctr = ADAM17 inhibition, counter-screen for ADAM10 exosite hits | shares compounds with ADAM10 inh | ADAM17 QFRET peptide cleavage, EDANS fluorescence | inhibition, % at 6.95 µM | hit rate 0.5% among 2,100 | AID 743214;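 active means mean triplicate inhibition above the solvent-only control wells' mean plus 3 SD, cut at about 12% in these data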
ADAM10 counter = inhibits human ADAM10 in ADAM17 exosite counter-screen | AID 743256 | inhibition, % at 6.95 µM | recombinant ADAM10, EDANS/DABCYL FRET peptide cleavage, 3 h | hit rate 47% among 2,900 | shares compounds with ADAM17 inh;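 active means mean inhibition over the triplicate runs exceeds the activity threshold set in the earlier primary screen, cut at about 20% in these data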
ADAM17 confirm = confirmation of inhibitors of human ADAM17 | shares compounds with ADAM17 inh | recombinant ADAM17, EDANS/DABCYL QFRET peptide cleavage | inhibition, % at 6.95 µM | hit rate 65% among 2,900 | AID 743257;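 active means mean inhibition across replicates above the hit cutoff set in the primary screen, cut at about 8.5% in these data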
Hits are given with their value; - = inactive; . = no result shown. Shown are actives, neighbours in structure and some others; about 1.6% of the full set was active somewhere.

SMILES	DDE Tn6 FP inh	DDE Tn7 FP inh	ADAM17 inh	MT1-MMP act inh	ADAM10 inh	ADAM10 confirm	ADAM17 ctr	ADAM10 counter	ADAM17 confirm
Cc1nonc1C1CCCN1Cc1cn[nH]c1-c1ccc(-c2ccccc2)cc1 (configuration not stated)	-	-	16.8	-	33.2	-	-	29.8	18.9
C[C@@H]1CN([C@@H](C)CO)C(=O)CCCn2cc(nn2)CO[C@H]1CN(C)C(=O)Nc1ccc(C(C)(C)C)cc1	-	-	-	.	-	.	.	.	.
Cc1cc(Br)c2c(c1)/C(=C/C(=O)c1cccs1)C(=O)N2	-	-	-	-	20.1	-	-	.	.
CCC(C(=O)OCC(=O)Nc1ccc(SC(F)F)cc1)c1ccccc1 (configuration not stated)	-	-	12.2	-	28.6	-	-	43.0	23.4
C[C@@H]1CCCN1c1ccc2c(c1)O[C@@H]1CCN(C1)S2(=O)=O	-	-	-	.	-	.	.	.	.
COCCCNC(=O)c1ccc(Cn2c(=O)c3ccccc3n(Cc3ccc(Br)cc3)c2=O)cc1	-	-	-	.	-	.	.	.	.
Cc1ccccc1-n1c(SCC(=O)N/N=C/C=C/c2ccccc2[N+](=O)[O-])nc2ccccc2c1=O	-	-	10.0	-	22.9	-	-	-	12.4
COc1ccccc1-c1ccc(OCCCN2CCC(C(O)(c3ccccc3)c3ccccc3)CC2)cc1	-	-	-	.	-	.	.	.	.
CC[C@@]12C(=O)N(c3cccc(Br)c3)C(=O)N1[C@H](c1ccc(F)cc1)[C@@H]1C(=O)N(C3CCCCC3)C(=O)[C@@H]12	-	-	10.7	-	25.6	-	-	19.9	14.2
COc1ccccc1CNC(=O)c1ccc(-c2ccccc2C(F)(F)F)o1	-	-	-	-	-	.	.	.	.
CC(O)(c1ccc(F)c(F)c1)c1nc(-c2cc3ccccc3o2)cs1 (configuration not stated)	-	-	9.6	-	27.2	-	-	36.4	18.1
CN1CCN(Cc2cc(COCc3ccccc3)c3cccnc3c2O)CC1	-	-	-	-	-	.	.	.	.
CSc1ccccc1OCc1cc(C(=O)N2CCN(c3ccccc3)CC2C)no1 (configuration not stated)	-	-	-	-	-	.	.	.	.
Cc1cc(Cn2nc(-c3ccccc3)cc2C(=O)NCc2cccc(C(F)(F)F)c2)on1	-	-	-	-	-	.	.	.	.
CCN(CC)C(=O)CNc1nnnn1-c1ccccc1	-	-	-	.	-	.	.	.	.
CCN(CC)S(=O)(=O)c1ccc(NC(=O)COC(=O)CCc2cc(OC)c(OC)c(OC)c2)cc1	-	-	11	-	28	-	-	-	-
COc1ccc(S(=O)(=O)N(C)Cc2cccs2)cc1Br	-	-	-	-	-	.	.	.	.
CCN1C(=O)/C(=c2\o/c(=C3\C=Cc4ccccc4N3CC)c(=O)n2CC)SC1=S	-	-	-	-	-	.	.	.	.
Nc1[nH]c2cc(C(F)(F)F)ccc2c1C(=O)NCc1ccc(F)cc1	-	-	-	.	-	.	.	.	.
COc1ccc(CNc2ccc([N+](=O)[O-])cn2)cc1	-	-	-	-	-	.	.	.	.
